Experimental data published in ChEMBL document CHEMBL4265973, “Broad-spectrum antibacterial amphiphilic aminoglycosides: A new focus on the structure of the lipophilic groups extends the series of active dialkyl neamines” (Eur J Med Chem, 2018).
Values after ≈ are worked out from the molar mass of the structure shown.

Assays:
Pseudomonas aeruginosa [1] = assay: Antibacterial activity against Pseudomonas aeruginosa PA22 harboring surexp MexXY by microdilution assay; format: functional
Outline: (§1)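 Broth microdilution MIC per CLSI recommendations, fresh culture in cation-adjusted Mueller-Hinton broth, starting inoculum 10^6 cells.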

Staphylococcus aureus [2] = assay: Antibacterial activity against Staphylococcus aureus ATCC 25923 by microdilution assay; format: functional; outline: as §1
Escherichia coli [3] = assay: Antibacterial activity against Escherichia coli L8058.1 harboring ANT2'-1A by microdilution assay; format: functional; outline: as §1
Pseudomonas aeruginosa [4] = assay: Antibacterial activity against Pseudomonas aeruginosa ATCC 27853 by microdilution assay; format: functional
Outline: (§2)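 Broth microdilution per CLSI recommendations, using a fresh culture in cation-adjusted Mueller-Hinton broth (CA-MHB) and a starting inoculum of 10^6 cells; the MIC is the value read.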

Staphylococcus aureus [5] = assay: Antibacterial activity against Staphylococcus aureus SA-1 expressing NorA pump by microdilution assay
Acinetobacter lwoffii [6] = assay: Antibacterial activity against Acinetobacter lwoffii ATCC 17925 by microdilution assay; format: functional; outline: as §2
Escherichia coli [7] = assay: microbe, parasite or virus in culture; conditions: ATCC 25922
Acinetobacter lwoffii [8] = assay: Antibacterial activity against Acinetobacter lwoffii AI.88-483 harboring APH3'-6A by microdilution assay; format: functional; outline: as §1
Escherichia coli [9] = assay: Antibacterial activity against Escherichia coli PAZ505H8101 harboring AAC6'-1B by microdilution assay; format: functional; outline: as §1
Pseudomonas aeruginosa [10] = assay: Antibacterial activity against Pseudomonas aeruginosa PA406 harboring triABC deletion mutant by microdilution assay; format: functional; outline: as §1
Staphylococcus aureus [11] = assay: Antibacterial activity against methicillin-resistant Staphylococcus aureus ATCC 33592 by microdilution assay; format: functional; outline: as §1
Klebsiella pneumoniae = assay: Antibacterial activity against Klebsiella pneumoniae 700603 by microdilution assay; format: functional; outline: as §2
Pseudomonas aeruginosa [12] = assay: Antibacterial activity against Pseudomonas aeruginosa FO3 harboring AAC6'-2A by microdilution assay; format: functional; outline: as §1
[13] = Cytotoxicity against mouse J774 cells assessed as cell viability at 10 uM after 24 hrs by MTT assay relative to control; format: cell-based; conditions: J774 cells, read-out: Activity
Outline: (§3)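 Murine J774 macrophages are exposed for 24 h to compound at 10 or 30 µM, then given 0.2 mg/mL MTT for 1 h. The reaction is stopped with DMSO and OD read at 570 nm; viability is metabolic activity as % of control. The number of independent experiments is given per value.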

[14] = Cytotoxicity against mouse J774 cells assessed as cell viability at 30 uM after 24 hrs by MTT assay relative to control; format: cell-based; conditions: J774 cells, read-out: Activity; outline: as §3

Compound	MIC (Pseudomonas aeruginosa [1]) [µg/mL]	MIC (Staphylococcus aureus [2]) [µg/mL]	MIC (Escherichia coli [3]) [µg/mL]	MIC (Pseudomonas aeruginosa [4]) [µg/mL]	MIC (Staphylococcus aureus [5]) [µg/mL]	MIC (Acinetobacter lwoffii [6]) [µg/mL]	MIC (Escherichia coli [7]) [µg/mL]	MIC (Acinetobacter lwoffii [8]) [µg/mL]	MIC (Escherichia coli [9]) [µg/mL]	MIC (Pseudomonas aeruginosa [10]) [µg/mL]	MIC (Staphylococcus aureus [11]) [µg/mL]	MIC (Klebsiella pneumoniae) [µg/mL]	MIC (Pseudomonas aeruginosa [12]) [µg/mL]	viability at 24 h, 10 µM [13] [%]	viability at 24 h, 30 µM [14] [%]
NC[C@H]1O[C@H](O[C@H]2[C@H](O)[C@@H](OCCCCc3ccc4ccccc4c3)[C@H](N)C[C@@H]2N)[C@H](N)[C@@H](OCCCCc2ccc3ccccc3c2)[C@@H]1O	8 (≈ 11.6 µM)	2 (≈ 2.91 µM)	8 (≈ 11.6 µM)	4 (≈ 5.82 µM)	2 to 4 (≈ 2.91 to 5.82 µM)	2 (≈ 2.91 µM)	8 (≈ 11.6 µM)	> 128	4 (≈ 5.82 µM)	8 (≈ 11.6 µM)	2 (≈ 2.91 µM)	32 (≈ 46.6 µM)	8 (≈ 11.6 µM)		
CCCCCCCO[C@@H]1[C@@H](N)[C@@H](O[C@H]2[C@H](O)[C@@H](OCCCCCCC)[C@H](N)C[C@@H]2N)O[C@H](CN)[C@H]1O	16 (≈ 30.8 µM)	8 (≈ 15.4 µM)	32 (≈ 61.7 µM)	32 (≈ 61.7 µM)	8 (≈ 15.4 µM)	32 (≈ 61.7 µM)	32 (≈ 61.7 µM)	> 128	16 (≈ 30.8 µM)	4 (≈ 7.71 µM)	8 (≈ 15.4 µM)	64 (≈ 123 µM)	8 (≈ 15.4 µM)	96.3	79.9
CCCCCCCCCCCO[C@@H]1[C@@H](N)[C@@H](O[C@H]2[C@H](O)[C@@H](OCCCCCCC)[C@H](N)C[C@@H]2N)O[C@H](CN)[C@H]1O	4 (≈ 6.96 µM)	1 (≈ 1.74 µM)	4 (≈ 6.96 µM)	2 (≈ 3.48 µM)	32 (≈ 55.7 µM)	2 (≈ 3.48 µM)	2 (≈ 3.48 µM)	> 128	2 (≈ 3.48 µM)	2 (≈ 3.48 µM)	1 (≈ 1.74 µM)	4 (≈ 6.96 µM)	4 (≈ 6.96 µM)	88.4	39.1
CCCCCCCCCO[C@@H]1[C@@H](N)[C@@H](O[C@H]2[C@H](O)[C@@H](O)[C@H](N)C[C@@H]2N)O[C@H](CN)[C@H]1OCCCCCCCCC	8 to 16 (≈ 13.9 to 27.8 µM)	4 (≈ 6.96 µM)	8 (≈ 13.9 µM)	8 to 16 (≈ 13.9 to 27.8 µM)	4 (≈ 6.96 µM)	4 to 8 (≈ 6.96 to 13.9 µM)	4 to 8 (≈ 6.96 to 13.9 µM)	32 (≈ 55.7 µM)	4 to 8 (≈ 6.96 to 13.9 µM)	8 to 16 (≈ 13.9 to 27.8 µM)	4 (≈ 6.96 µM)	16 to 32 (≈ 27.8 to 55.7 µM)	8 to 16 (≈ 13.9 to 27.8 µM)		
CCCCCCCCCCCO[C@@H]1[C@@H](O)[C@H](O[C@H]2O[C@H](CN)[C@@H](O)[C@H](OCCCCCCC)[C@H]2N)[C@@H](N)C[C@H]1N	4 (≈ 6.96 µM)	1 (≈ 1.74 µM)	4 (≈ 6.96 µM)	2 (≈ 3.48 µM)	1 (≈ 1.74 µM)	2 (≈ 3.48 µM)	16 (≈ 27.8 µM)	> 128	4 (≈ 6.96 µM)	2 (≈ 3.48 µM)	1 (≈ 1.74 µM)	8 (≈ 13.9 µM)	4 (≈ 6.96 µM)	82.9	38.8
NC[C@@H]1O[C@H](O[C@H]2[C@@H](O)[C@H](O[C@@H]3[C@@H](O)[C@H](N)C[C@H](N)[C@H]3O[C@H]3O[C@H](CN)[C@@H](O)[C@H](O)[C@H]3N)O[C@@H]2CO)[C@H](N)[C@@H](O)[C@@H]1O [FRAMYCETIN]	32 to 64 (≈ 52.1 to 104 µM)	1 to 2 (≈ 1.63 to 3.25 µM)	1 (≈ 1.63 µM)	64 (≈ 104 µM)	0.5 to 1 (≈ 0.813 to 1.63 µM)	< 0.25	2 (≈ 3.25 µM)	64 to 128 (≈ 104 to 208 µM)	4 (≈ 6.51 µM)	2 to 4 (≈ 3.25 to 6.51 µM)	> 128	4 to 8 (≈ 6.51 to 13 µM)	128 (≈ 208 µM)		
GENTAMICIN	4	0.25 to 0.5	64	1		< 0.25		2	1	< 0.25	1	4 to 8	> 128		
CCCCCCCCCCCO[C@@H]1[C@@H](O)[C@H](O[C@H]2O[C@H](CN)[C@@H](O)[C@H](O)[C@H]2N)[C@@H](N)C[C@H]1N	> 128	32 (≈ 67.1 µM)	> 128	> 128	8 (≈ 16.8 µM)	64 (≈ 134 µM)	> 128	> 128	> 128	16 (≈ 33.6 µM)	8 (≈ 16.8 µM)	> 128	> 128	74.7	83.4
CCCCCCCCO[C@@H]1[C@@H](N)[C@@H](O[C@H]2[C@H](O)[C@@H](OCCCCCCCC)[C@H](N)C[C@@H]2N)O[C@H](CN)[C@H]1O	8 (≈ 14.6 µM)	1 (≈ 1.83 µM)	4 (≈ 7.32 µM)	2 (≈ 3.66 µM)	1 (≈ 1.83 µM)	2 to 4 (≈ 3.66 to 7.32 µM)	4 (≈ 7.32 µM)	128 (≈ 234 µM)	2 to 4 (≈ 3.66 to 7.32 µM)	2 (≈ 3.66 µM)	2 (≈ 3.66 µM)	8 (≈ 14.6 µM)	8 (≈ 14.6 µM)	91.3	65.1
NC[C@H]1O[C@H](O[C@H]2[C@H](O)[C@@H](O[C@H]3O[C@H](CO)[C@@H](O)[C@H](N)[C@H]3O)[C@H](N)C[C@@H]2N)[C@H](N)C[C@@H]1O [TOBRAMYCIN]	0.5 (≈ 1.07 µM)	0.25 to 0.5 (≈ 0.535 to 1.07 µM)	64 (≈ 137 µM)	< 0.25	0.5 (≈ 1.07 µM)	< 0.25	1 (≈ 2.14 µM)	0.5 to 1 (≈ 1.07 to 2.14 µM)	32 (≈ 68.4 µM)	< 0.25	64 (≈ 137 µM)	4 to 8 (≈ 8.56 to 17.1 µM)	128 (≈ 274 µM)		
CCCCCCCO[C@@H]1[C@@H](N)[C@@H](O[C@H]2[C@H](O)[C@@H](O)[C@H](N)C[C@@H]2N)O[C@H](CN)[C@H]1O	> 128	> 128	> 128	> 128	> 128	64 (≈ 152 µM)	> 128	> 128	> 128	> 128	> 128	> 128	> 128	77.5	70.2
NC[C@H]1O[C@H](O[C@H]2[C@H](O)[C@@H](OCc3ccc4ccccc4c3)[C@H](N)C[C@@H]2N)[C@H](N)[C@@H](OCc2ccc3ccccc3c2)[C@@H]1O															75.7
CCCCCCCCCCCO[C@@H]1[C@@H](N)[C@@H](O[C@H]2[C@H](O)[C@@H](O)[C@H](N)C[C@@H]2N)O[C@H](CN)[C@H]1O	> 128	16 (≈ 33.6 µM)	32 (≈ 67.1 µM)	> 128	16 (≈ 33.6 µM)	32 (≈ 67.1 µM)	64 (≈ 134 µM)	> 128	32 (≈ 67.1 µM)	4 to 8 (≈ 8.39 to 16.8 µM)	16 (≈ 33.6 µM)	> 128	> 128	81.8	77.1
NCC[C@H](O)C(=O)N[C@@H]1C[C@H](N)[C@@H](O[C@H]2O[C@H](CN)[C@@H](O)[C@H](O)[C@H]2O)[C@H](O)[C@H]1O[C@H]1O[C@H](CO)[C@@H](O)[C@H](N)[C@H]1O [AMIKACIN]	8 (≈ 13.7 µM)	4 (≈ 6.83 µM)	8 (≈ 13.7 µM)	2 to 4 (≈ 3.42 to 6.83 µM)	2 (≈ 3.42 µM)	< 0.25	4 (≈ 6.83 µM)	128 (≈ 219 µM)	64 (≈ 109 µM)	1 (≈ 1.71 µM)	8 to 16 (≈ 13.7 to 27.3 µM)	1 (≈ 1.71 µM)	8 (≈ 13.7 µM)		
NC[C@H]1O[C@H](O[C@H]2[C@H](O)[C@@H](O)[C@H](N)C[C@@H]2N)[C@H](N)[C@@H](O)[C@@H]1O [NEAMINE]	> 128	16 to 32 (≈ 49.6 to 99.3 µM)	32 (≈ 99.3 µM)	> 128	8 (≈ 24.8 µM)	0.5 (≈ 1.55 µM)	32 (≈ 99.3 µM)	> 128	> 128	64 (≈ 199 µM)	> 128	32 (≈ 99.3 µM)	> 128		
